PLC-beta3 inh: human PLC-beta3 inhibitors, primary screen, biochemical, fluorescence | Purified PLC-beta3, fluorogenic substrate | 1-phosphatidylinositol 4,5-bisphosphate phosphodiesterase beta-3 (Homo sapiens), Q01970 | inhibition, % at 12.2 µM | 370,000 tested, 0.18% active; in the data active means inhibition above about 11%;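 further: 0% = median of compound wells on plate and 100% = full blocker control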
Target sequence (Q01970 whole entry, looked up): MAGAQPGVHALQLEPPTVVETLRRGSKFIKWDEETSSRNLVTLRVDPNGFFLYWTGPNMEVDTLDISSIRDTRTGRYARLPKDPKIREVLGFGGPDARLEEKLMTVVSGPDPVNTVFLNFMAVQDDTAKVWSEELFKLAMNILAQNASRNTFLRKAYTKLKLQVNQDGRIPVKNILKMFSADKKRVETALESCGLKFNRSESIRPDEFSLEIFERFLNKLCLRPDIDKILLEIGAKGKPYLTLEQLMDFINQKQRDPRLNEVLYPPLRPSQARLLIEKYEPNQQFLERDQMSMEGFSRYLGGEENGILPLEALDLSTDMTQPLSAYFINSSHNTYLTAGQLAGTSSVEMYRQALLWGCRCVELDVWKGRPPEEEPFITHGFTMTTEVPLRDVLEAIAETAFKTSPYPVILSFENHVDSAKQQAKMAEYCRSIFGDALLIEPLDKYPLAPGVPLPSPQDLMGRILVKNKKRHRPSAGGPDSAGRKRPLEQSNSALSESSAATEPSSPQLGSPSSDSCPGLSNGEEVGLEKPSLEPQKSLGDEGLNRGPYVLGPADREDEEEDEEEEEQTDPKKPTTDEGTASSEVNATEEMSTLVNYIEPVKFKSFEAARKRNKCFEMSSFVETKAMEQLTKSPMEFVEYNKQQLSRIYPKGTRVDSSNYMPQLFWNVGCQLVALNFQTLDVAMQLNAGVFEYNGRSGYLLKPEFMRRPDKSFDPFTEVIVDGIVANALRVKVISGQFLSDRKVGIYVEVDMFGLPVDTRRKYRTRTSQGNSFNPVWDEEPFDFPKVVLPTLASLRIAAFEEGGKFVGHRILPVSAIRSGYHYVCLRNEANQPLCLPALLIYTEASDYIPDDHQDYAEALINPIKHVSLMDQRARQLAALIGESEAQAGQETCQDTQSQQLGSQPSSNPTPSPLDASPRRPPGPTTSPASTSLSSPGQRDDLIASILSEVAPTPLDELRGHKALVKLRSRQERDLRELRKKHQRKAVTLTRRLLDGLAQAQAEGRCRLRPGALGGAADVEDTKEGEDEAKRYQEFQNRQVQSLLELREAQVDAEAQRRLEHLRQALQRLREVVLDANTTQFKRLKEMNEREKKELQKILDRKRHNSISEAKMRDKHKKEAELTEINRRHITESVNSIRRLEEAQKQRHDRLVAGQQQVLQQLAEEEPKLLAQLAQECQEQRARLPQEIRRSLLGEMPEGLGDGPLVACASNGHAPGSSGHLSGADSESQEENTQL
DAGLB inh: DAGLB lipase inhibitors, primary screen, biochemical, fluorescence, HTS; HEK293T DAGLB membrane lysate, EnzChek fluorogenic substrate; inhibition, % at 5.17 µM; 340,000 tested, 0.059% active; AID 504411, 2011; in the data active means inhibition above about 34%;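 further: 0% = enzyme with vehicle and 100% = wells lacking enzyme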
PLCg1 inh: PLC-gamma1 enzyme inhibitors, primary screen, biochemical, fluorescence, purified enzyme. 1-phosphatidylinositol 4,5-bisphosphate phosphodiesterase gamma-1 (Homo sapiens), P19174. fluorogenic substrate. inhibition, % at 12.2 µM. 370,000 tested, 0.84% active. AID 720700, 2013
sPLA2-III inh: human group III sPLA2 inhibitors, primary screen, biochemical, QFRET, BODIPY PC-A2 liposome substrate | Group 3 secretory phospholipase A2 (Homo sapiens), Q9NZ20 | QFRET BODIPY PC-A2 liposome hydrolysis, fluorescence | inhibition, % at 12.2 µM | 370,000 tested, 0.56% active | AID 743126, 2013;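 active means inhibition above mean plus 3 SD of compounds lying within the high and low control bounds, cut at about 19% in these data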;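 further: 0% = median of test compound wells and 100% = no enzyme DMSO wells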
TbMetRS inhib: T. brucei MetRS inhibitors, primary screen, biochemical, luminescence; 360,000 tested, 0.4% active; methionyl-tRNA synthetase (Trypanosoma brucei brucei); purified T. brucei MetRS, ATP depletion, Kinase-Glo luminescence; inhibition, % at 11.9 µM;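 active means inhibition above a per-plate cutoff of the control wells' mean inhibition plus 3 SD, cut at about 5.5% in these data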;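 further: 0% = DMSO wells median and 100% = median of wells with control inhibitor compound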
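assay system = parasite MetRS enzyme | timing = 15 min preincubation, 2 h reaction, all 25 °C | evaluation = percent inhibition relative to median high and low control wells | medium = HEPES buffer containing pyrophosphatase, BSA, spermine, DTT | compound = single dose, 11.9 µM final nominal, 0.9% final DMSO | detection = Kinase-Glo luminescence, ATP depletion format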
PLCg1 ctr: PLC-gamma1 enzyme inhibitors, counter-screen for PLC-beta3 inhibitor project, biochemical, fluorescence; shares compounds with PLCg1 inh; purified PLC-gamma1, fluorogenic substrate; inhibition, % at 12.3 µM; 3,300 tested, 3.1% active
PLCbeta3 conf: PLC-beta3 inhibitor confirmation, biochemical, fluorescence, purified enzyme; fluorogenic substrate fluorescence; 3,300 tested, 1% active; shares compounds with PLCg1 inh; inhibition, % at 12.3 µM; in the data active means inhibition above about 11%
Active calls of the source: *. Hits are enriched below; roughly 1.9% of the tested compounds scored in any of these assays. Unless noted, no stated cut-off is given here; in the data, active means inhibition above about 9.5%; inactive means the rest.

What do the screens show for `Cc1ccc(C(=O)NC(=S)Nn2cnnc2)cc1`?
PLC-beta3 inh: 1.6; DAGLB inh: 0.8; PLCg1 inh: -1.6; sPLA2-III inh: 6.9; TbMetRS inhib: -0.3

What do the screens show for `CCOC(=O)C1(Cc2cccc(Cl)c2)CCCN(C(=O)c2cc(C)n(C)n2)C1` (stereo not given)?
PLC-beta3 inh: -2.5; DAGLB inh: -1.4; PLCg1 inh: 10.0*; sPLA2-III inh: 0.8; TbMetRS inhib: -0.3; PLCg1 ctr: -2.3; PLCbeta3 conf: 1.5

How did Nn1cnnc1SCC(=O)N(C1CCCCC1)C1CCCCC1 do in these assays?
PLC-beta3 inh: 5.9; DAGLB inh: -2.2; PLCg1 inh: 11.5*; sPLA2-III inh: 0.4; TbMetRS inhib: 0.0; PLCg1 ctr: -5.4; PLCbeta3 conf: -1.0

What do the screens show for `CC(=O)N1CCCc2cc(S(=O)(=O)N(C)Cc3ccccc3)ccc21`?
PLC-beta3 inh: 4.0; DAGLB inh: 0.1; PLCg1 inh: 9.8*; sPLA2-III inh: 5.1; TbMetRS inhib: 0.3; PLCg1 ctr: -2.9; PLCbeta3 conf: 4.3

How did O=C(CCN1C(=O)C2CC=CCC2C1=O)NC1CCCCC1 (stereo not given) do in these assays?
PLC-beta3 inh: -3.7; DAGLB inh: -0.7; PLCg1 inh: 6.7; sPLA2-III inh: 7.8; TbMetRS inhib: -0.3

Results for O=C(/C=C(\Nc1cc(Cl)c(F)c(Cl)c1)c1ccccc1)c1ccccc1 ?
PLC-beta3 inh: -3.5; PLCg1 inh: -0.5; sPLA2-III inh: 14.9

What do the screens show for `Cc1ccccc1NC(=O)C1CC(=O)N(c2ccccc2F)C1` (stereo not given)?
PLC-beta3 inh: 11.3*; DAGLB inh: -0.7; PLCg1 inh: 3.2; sPLA2-III inh: 7.0; TbMetRS inhib: -0.5; PLCg1 ctr: -2.4; PLCbeta3 conf: -1.4

Results for CCn1cc(CN2CCC(n3nccc3NC(=O)CCOc3ccccc3)CC2)cn1 ?
PLC-beta3 inh: -2.0; DAGLB inh: 0.0; PLCg1 inh: 13.4*; sPLA2-III inh: 0.1; TbMetRS inhib: -0.4; PLCg1 ctr: -4.8; PLCbeta3 conf: -1.4

Results for O=C(C1CCCN(S(=O)(=O)c2cccc3nonc23)C1)N1CCN(c2cccc(Cl)c2)CC1 (stereo not given) ?
PLC-beta3 inh: -1.7; DAGLB inh: -4.1; PLCg1 inh: 1.4; sPLA2-III inh: 3.2; TbMetRS inhib: -0.9

Results for COc1ccc(-c2cc(C(=O)NN=C/C(C)=C/c3ccccc3)[nH]n2)cc1 ?
PLC-beta3 inh: -0.2; PLCg1 inh: 4.6; sPLA2-III inh: -10.0

How did COc1ccc(N/N=C(\C#N)C(=N)SCc2ccccc2)cc1 do in these assays?
PLC-beta3 inh: 2.1; DAGLB inh: -0.7; PLCg1 inh: 9.6*; sPLA2-III inh: 3.2; TbMetRS inhib: 0.4; PLCg1 ctr: 6.0; PLCbeta3 conf: 2.4

How did COc1cc(C(=O)NC2CC(C)CC(C)(C)C2)cc(OC)c1OC (stereo not given) do in these assays?
PLC-beta3 inh: 11.6*; DAGLB inh: -5.0; PLCg1 inh: 5.3; sPLA2-III inh: 1.0; TbMetRS inhib: -0.1; PLCg1 ctr: -0.8; PLCbeta3 conf: -1.8

How did CC1Cc2nc(SCC(=O)NCC3CCCO3)n(Cc3ccccc3)c(=O)c2S1 (stereo not given) do in these assays?
PLC-beta3 inh: 3.2; DAGLB inh: 1.3; PLCg1 inh: 9.6*; sPLA2-III inh: 8.7; TbMetRS inhib: -0.6; PLCg1 ctr: -0.7; PLCbeta3 conf: 0.5

How did Cc1ccccc1C(=O)n1ccc2ccc(-c3ccc4ccn(Cc5ccc(C#N)cc5)c4c3)cc21 do in these assays?
PLC-beta3 inh: -32.3; PLCg1 inh: -15.9; sPLA2-III inh: 14.9
